The full list was thinned out, with hits kept by preference.
HCT116 bCat-KO = primary screen for growth suppressors in beta-catenin knockout HCT116 cells (colon tumor, human) | HCT116 beta-catenin knockout viability, CellTiter-Glo, 60 h; active compounds read low | viability, % at 10 µM | 140,000 tested, 1.5% active | AID 818, 2007;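 active = viability at or under a set limit, the compound median less 4 SD, cut at about 6% in these data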;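 note: 0% = Hyamine 1622 control at 20 µM and 100% = untreated cell control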
HUVEC prolif 384 = inhibitors of HUVEC proliferation, primary screen, cell-based, 384-well. CellTiter-Glo luminescence, 72 h; active compounds read low. viability, % at 10 µM (by protocol). 86,000 tested, 1.1% active;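 active = viability at or below 30%; inactive = viability above 30%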;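 note: 100% = median luminescence of DMSO-only cell control wells on each plate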
HCT116 PTEN-null = growth suppression of PTEN-null HCT116, primary screen, cell-based, CellTiter-Glo; HCT116 PTEN-null viability, 60 h; active compounds read low; viability, % at 10 µM; 140,000 tested, 1.2% active; AID 827, 2007;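 active = viability at or below a set limit, 4 SD under the median of all tested compounds, cut at about 3.7% in these data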;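 note: PTEN knockout HCT116 line with beta catenin targeted HCT116 as companion control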
H69AR inhibit = proliferation blockers of H69AR lung cancer cells, primary screen, cell-based, human, 86K library | viability, % at 10 µM | H69AR lung tumor viability, ATP luminescence, 72 h; active compounds read low | 85,000 tested, 6% active;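 active = viability at or below 40%; inactive = viability above 40%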;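 note: multidrug resistant small cell line overexpressing MRP-1 efflux transporter; 100% = mean luminescence of untreated control wells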
Fibroblast inh = antiproliferative effect on LL 47 fibroblasts – human, LL 47 cells, CellTiter-Glo luminescence, primary screen | LL 47 human lung fibroblast viability, ATP luminescence; active compounds read low | viability, % at 10 µM | 85,000 tested, 1.1% active | AID 719, 2007;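 active = viability at or below 50% in the single dose screen; inactive = viability above 50%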;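 note: compound exposure lasted 72 h before the ATP readout; 100% = median luminescence of untreated cell-only wells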
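Benchmarks: Cell-only wells, no compound | Test system: LL 47 human lung fibroblasts, passage 12 or lower | Input: 1,150 cells/well | Measured by: CellTiter-Glo luminescence measuring cellular ATP | Medium: IMEM, 15% FBS supplement | Schedule: Overnight attachment after seeding, then 72 h compound exposure at 37 °C | Doses: Compound addition at 0.1% DMSO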
* hit, by the source's call; nt = no result given.

SMILES | HCT116 bCat-KO | HUVEC prolif 384 | HCT116 PTEN-null | H69AR inhibit | Fibroblast inh
Oc1ccc(CNc2ccccc2F)c2cccnc12 | 16.5 | 94.3 | 12.7 | 27.7* | 74.5
COc1cc(C(=O)Nc2ccncc2)cc(OC)c1OC | 92.6 | 91.1 | 98.0 | 77.4 | 93.7
COc1nnc(-c2ccccc2)s1 | 93.8 | nt | 96.0 | nt | nt
O=C1CC(c2ccccc2)CC2=C1CN(C1CCCCC1)CN2 (stereo unspecified) | 29.4 | 71.5 | 32.1 | 22.6* | 70.3
C#CCn1c(=NC(=O)c2cc(-c3cccs3)nc3ccccc23)sc2cc(S(N)(=O)=O)ccc21 | 38.5 | nt | 42.5 | nt | nt
Cc1c(/C(O)=C2/C(=O)C(=O)N(CCCN3CCOCC3)C2c2ccncc2)cnn1-c1ccccc1 (stereo unspecified) | nt | 96.9 | nt | 97.8 | 102.2
Cn1cccc1Cc1nnc(SCC(=O)Nc2nc3ccccc3s2)n1CCc1ccccc1 | 89.9 | 43.4 | 74.9 | 5.4* | 76.2
COc1ccc(S(=O)(=O)N2N=C(C)Oc3ccccc3C2=O)cc1 | 18.4 | 58.4 | 17.6 | 16.0* | 46.5*
CCc1nnc(NC(=O)CSc2ncnc3c2oc2ccccc23)s1 | 91.0 | 105.3 | 94.2 | 100.1 | 103.5
O=S(=O)(Nc1nc2ccccc2nc1Nc1cccc(S(=O)(=O)N2CCCCC2)c1)c1ccccc1 | 32.2 | nt | 25.6 | nt | nt
O=C(CN1CCN(S(=O)(=O)c2ccc(F)cc2)CC1)Nc1ccc(Cl)c(C(F)(F)F)c1 | 61.7 | 70.9 | 45.6 | 9.0* | 87.6
COc1ccc(S(=O)(=O)N2CCCN(CC(=O)Nc3ccc4c(c3)OCO4)CC2)cc1 | 85.1 | 95.8 | 89.2 | 50.8 | 97.9
Clc1cccc(-c2cc3nc4c(c(N5CCNCC5)n3n2)CCCC4)c1 | 1.5* | 1.1* | 1.0* | 1.9* | 1.9*
Cc1ccc(NC(=O)COC(=O)C2CC2)c(Br)c1 | 86.1 | nt | 105.9 | nt | nt
c1ccc(CN2CCN(c3ncnc4c3[nH]c3ccccc34)CC2)cc1 | 3.9* | 44.2 | 8.0 | 46.5 | 71.9
COc1ccc(C(=O)N/C(=C\c2cn(C)c3ccccc23)C(=O)OCC(C)C)cc1 | 101.4 | nt | 107.3 | nt | nt
Oc1ccc(CN2CCCCC2)c2cccnc12 | 2.3* | 63.4 | 1.2* | 0.7* | 3.1*
COCCn1c(SCC(=O)Nc2ccc(S(=O)(=O)N(C)C)cc2)nc2ccccc21 | 97.1 | 102.0 | 92.5 | 34.8* | 97.4
CC1=C(C)C(=O)NC(Nc2nc(C)c3cc(C)cc(C)c3n2)N1 (stereo unspecified) | nt | 23.7* | nt | 24.2* | 13.5*
Cc1cc(-c2n[nH]c(=S)o2)c(C)n1-c1ccccc1 | 67.6 | 89.8 | 70.7 | 38.5* | 98.9
Cc1nc(Nc2ccc3c(c2)OCCO3)c2oc3ccccc3c2n1 | 55.1 | 65.3 | 63.1 | 79.8 | 96.2
CC1(C(=O)NCCN2CCOCC2)C=CC2(CCCCC2)N1C(=O)c1ccccc1 (stereo unspecified) | 87.9 | nt | 81.3 | nt | nt
O=C(N1CCN(c2ccccn2)CC1)N1c2ccccc2Sc2ccccc21 | 9.4 | 26.1* | 12.8 | 34.2* | 55.1
COC(=O)c1sccc1N/N=C/c1cccc(Oc2ccccc2)c1 | 45.6 | nt | 43.6 | nt | nt
O=C(CSc1nnc(COc2ccc(Cl)cc2)o1)N1c2ccccc2CCc2ccccc21 | 29.5 | 92.5 | 38.4 | 9.1* | 61.5
SMILES | HCT116 bCat-KO | HUVEC prolif 384 | HCT116 PTEN-null | H69AR inhibit | Fibroblast inh
COc1cccc(/C=C/C(=O)c2ccc[nH]2)c1 | 35.0 | 76.1 | 32.3 | 19.0* | 77.3
COC(=O)/C=C/c1ccc(OC(=O)c2ccncc2)cc1 | 81.0 | nt | 103.5 | nt | nt
CCOc1cc(/C=N/NC(N)=O)cc(Br)c1OCc1ccccc1F | 94.7 | nt | 100.3 | nt | nt
Cn1c(=O)c2c(nc(NCCCN3CCOCC3)n2Cc2ccc(Cl)cc2)n(C)c1=O | nt | 95.3 | nt | 91.6 | 103.9
O=C(COc1ccccc1)NCC(=O)Nc1cccc2ccccc12 | 85.7 | nt | 90.2 | nt | nt
C=C(C)CN1CCN(c2c(CCC#N)c(C)c(C#N)c3nc4ccccc4n23)CC1 | 2.9* | 73.9 | 3.1* | 38.0* | 68.7
O=C(Nc1nc2ccccc2[nH]1)c1ccc(Cl)c(S(=O)(=O)N2CCCC2)c1 | 25.4 | 75.1 | 39.0 | 12.0* | 73.1
CCOC(=O)c1c(C)oc2c1c(C=NCC1CCCO1)c(O)c1ccccc12 (stereo unspecified) | 69.6 | 88.0 | 70.4 | 25.9* | 98.1

Source: PubChem
